Each block holds one molecule with its values, some of them ahead of it. Square brackets hold non-standard residues; d marks the D form. Peptide text beside a SMILES is read from it. * marks the point of attachment. Cbz = O=C(OCc1ccccc1)*; βAla = NCCC(=O)O
Experiments:
[1] = biological target: recombinant human 6His-tagged-Pin1 (Homo sapiens, UniProt Q13526); experiment: Direct-binding assay
Outline: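 Label-free optical biosensor assay. His6-Pin1 was expressed in E. coli BL21(DE3), purified, and immobilised at 150 µg/mL in 20 mM sodium acetate pH 5.5 overnight at 4 °C. Equilibrated 4 h in PBS, 0.5% DMSO, pH 7.4, then baseline read. Peptides were serially diluted to twelve concentrations from 500 µM final and read over 1 h. KD came from last-baseline-to-maximum signal, mean ± S.D. of three independent experiments.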

[2] = biological target: recombinant human 6His-tagged-Pin4 (Homo sapiens, UniProt Q9Y237); experiment: Direct-binding assay
recombinant human 6His-tagged-Pin4, sequence (Q9Y237 whole entry): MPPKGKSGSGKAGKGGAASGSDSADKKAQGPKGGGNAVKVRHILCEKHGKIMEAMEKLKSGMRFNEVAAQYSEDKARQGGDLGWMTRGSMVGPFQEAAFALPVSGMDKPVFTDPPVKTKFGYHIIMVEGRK

[3] = system: cancer cell lines (A549, HCT116, MCF7, LNCaP); experiment: MTT anti-proliferative assay, R8 peptides, cancer cell lines; assay type: cell-based, human; conditions: 10 μM, after 24 h, effect persisted up to 48 h; all cancer cells tested
Outline: (§1)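 MTT viability. A549, HCT116, MCF7 and AC16 were grown in DMEM; LNCaP in RPMI 1640. Both media had 10% FBS, penicillin/streptomycin, amphotericin-B and 2 mM L-glutamine. Cells seeded at 3×10⁴/well, treated in triplicate at 10 µM for 24 and 48 h. MTT 0.5 mg/mL for 3 h, formazan dissolved in DMSO, absorbance read at 570 nm. Expressed as % of untreated control, mean ± S.D. of three independent experiments.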

AC16 non-tumor cells = experiment: MTT anti-proliferative assay, R8 peptides, AC16; assay type: cell-based, human; conditions: 10 μM, 24 h and 48 h
Outline: as §1

HCT116 cells [4] = experiment: MTT anti-proliferative assay, HCT116; assay type: cell-based, human; conditions: 10 μM, 24 h
Outline: as §1

HCT116 cells [5] = experiment: Cell cycle analysis by flow cytometry; assay type: cell-based, human; conditions: 10 μM, 48 h
Outline: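 HCT116 cells plated at 2×10⁵ cells/mL in triplicate and treated at 10 µM for 48 h. Harvested in PBS, spun at 1200 rpm for 5 min, then resuspended in hypotonic buffer (1×PBS, 0.1% sodium citrate, 0.1% NP-40, RNase A, […]). Held 30 min at RT in the dark, then run on flow cytometry with SSC-A/FSC-A gating and PI-A intensity.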

[6] = biological target: NIMA interacting protein 1 (Pin1) (human) (UniProt Q13526); experiment: Corning Epic label-free optical biosensor
NIMA interacting protein 1 (Pin1) (human), sequence (Q13526 whole entry): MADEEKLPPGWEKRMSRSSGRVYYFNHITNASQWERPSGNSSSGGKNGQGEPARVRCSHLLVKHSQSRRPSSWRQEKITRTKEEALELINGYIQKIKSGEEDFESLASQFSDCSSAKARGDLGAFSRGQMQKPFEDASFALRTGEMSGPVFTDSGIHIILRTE

[7] = biological target: parvulin-14 (Par14), also known as Pin4 (human) (UniProt Q9Y237); experiment: Corning Epic label-free optical biosensor
parvulin-14 (Par14), also known as Pin4 (human), sequence (Q9Y237 whole entry): as the sequence (Q9Y237 whole entry) above

recombinant human 6His-tagged-Pin1, sequence (Q13526 whole entry): as the sequence (Q13526 whole entry) above

Molecule: COC(=O)[C@H](Cc1ccccc1)NC(=O)[C@@H]1CCCN1C(=O)[C@H](Cc1c[nH]cn1)NC(=O)[C@H](C)NC(=O)CCNC(=O)[C@H](CCCNC(=N)N)NC(=O)[C@H](CCCNC(=N)N)NC(=O)[C@H](CCCNC(=N)N)NC(=O)[C@H](CCCNC(=N)N)NC(=O)[C@H](CCCNC(=N)N)NC(=O)[C@H](CCCNC(=N)N)NC(=O)[C@H](CCCNC(=N)N)NC(=O)[C@@H](N)CCCNC(=N)N [R8–5 k] (H-RRRRRRRR[βAla]AHPF-OMe; N-terminus assumed)
reduction of cell proliferation [3]: 50–60% | anti-proliferative activity (AC16 non-tumor cells): less than 20% | reduction of cell proliferation (HCT116 cells [4]): ~60% | cells within G1 phase (HCT116 cells [5]): 61.2%

Molecule: Methyl N2-(acetyl-L-alanyl)-Nω-((4-methoxy-2,3,6-trimethylphenyl)sulfonyl)-L-arginyl-L-prolyl-L-phenylalaninate (5 c) (peptide)
Kd [6]: 53.6 µM

Molecule: COC(=O)[C@H](Cc1ccccc1)NC(=O)[C@@H]1CCCN1C(=O)[C@H](CCCNC(=N)NS(=O)(=O)c1c(C)cc(OC)c(C)c1C)NC(=O)[C@H](C)NC(C)=O [5 c, Methyl N^2‐(acetyl‐L‐alanyl)‐N^ω‐((4‐methoxy‐2,3,6‐trimethylphenyl)sulfonyl)‐L‐arginyl‐L‐prolyl‐L‐phenylalaninate]
binding to Pin1 (in words) [1]: very little or no binding affinity

Molecule: Methyl N2-(acetyl-L-alanyl)-N6-((benzyloxy)carbonyl)-L-lysyl-L-prolyl-L-phenylalaninate (5 i) (peptide)
Kd [6]: 70.2 µM | Kd [7]: 28.2 µM

Molecule: Ac-AGPF-OMe (SMILES COC(=O)[C@H](Cc1ccccc1)NC(=O)[C@@H]1CCCN1C(=O)CNC(=O)[C@H](C)NC(C)=O) [Methyl acetyl-L-alanylglycyl-L-prolyl-L-phenylalaninate (5 a)]
Kd [6]: 6.09 µM

B3: Methyl acetyl-L-alanyl-L-seryl-L-prolyl-L-phenylalaninate (5 h) (peptide)
peptide: Ac-ASPF-OMe
SMILES: COC(=O)[C@H](Cc1ccccc1)NC(=O)[C@@H]1CCCN1C(=O)[C@H](CO)NC(=O)[C@H](C)NC(C)=O
Kd [6]: 4.5 µM

Molecule: Ac-[dA]EPF-OMe
Kd [7]: 18.6 µM

More lines, main results first:

binding to Pin1 (in words) [1]: very little or no binding affinity | binding to Pin4 (in words) [2]: micromolar range
Molecule: tert‐Butyl (S)‐4‐((S)‐2‐acetamidopropanamido)‐5‐((S)‐2‐(((R)‐1‐methoxy‐1‐oxo‐3‐phenylpropan‐2‐yl)carbamoyl)pyrrolidin‐1‐yl)‐5‐oxopentanoate [5 e]

Kd [6]: 22.4 µM
Molecule: Methyl acetyl-L-alanyl-L-lysyl-L-prolyl-L-phenylalaninate (5 j) (peptide)

binding to Pin1 (in words) [1]: does not reach saturation
Molecule: COC(=O)[C@H](Cc1ccccc1)NC(=O)[C@@H]1CCCN1C(=O)[C@H](CCCCNC(=O)OCc1ccccc1)NC(=O)[C@H](C)NC(=O)CCNC(=O)[C@H](CCCNC(=N)N)NC(=O)[C@H](CCCNC(=N)N)NC(=O)[C@H](CCCNC(=N)N)NC(=O)[C@H](CCCNC(=N)N)NC(=O)[C@H](CCCNC(=N)N)NC(=O)[C@H](CCCNC(=N)N)NC(=O)[C@H](CCCNC(=N)N)NC(=O)[C@@H](N)CCCNC(=N)N [R8–5 i] (H-RRRRRRRR[βAla]AK(Cbz)PF-OMe; N-terminus assumed)
reduction of cell proliferation [3]: 50–60% | anti-proliferative activity (AC16 non-tumor cells): less than 20% | reduction of cell proliferation (HCT116 cells [4]): ~60% | cells within G1 phase (HCT116 cells [5]): 66.4%

binding to Pin1 (in words) [1]: abrogates the interaction
Molecule: Methyl acetyl‐L‐alanyl‐L‐lysyl‐D‐prolyl‐L‐phenylalaninate [5 p]

binding to Pin1 (in words) [1]: very little or no binding affinity
Molecule: Methyl N‐(acetyl‐L‐alanyl)‐O‐benzyl‐L‐seryl‐L‐prolyl‐L‐phenylalaninate [5 g]

Kd [6]: 30.5 µM
Molecule: Ac-ARPF-OMe [Methyl acetyl-L-alanyl-L-arginyl-L-prolyl-L-phenylalaninate (5 d)]

Kd [6]: 6.11 µM
B1: Methyl acetyl-L-alanyl-L-valyl-L-prolyl-L-phenylalaninate (5 b) (peptide)
peptide: Ac-AVPF-OMe
SMILES: COC(=O)[C@H](Cc1ccccc1)NC(=O)[C@@H]1CCCN1C(=O)[C@@H](NC(=O)[C@H](C)NC(C)=O)C(C)C

Kd [7]: 5.7 µM
B2: Methyl acetyl-L-alanyl-L-histidyl-L-prolyl-L-phenylalaninate (5 k) (peptide)
peptide: Ac-AHPF-OMe
SMILES: COC(=O)[C@H](Cc1ccccc1)NC(=O)[C@@H]1CCCN1C(=O)[C@H](Cc1c[nH]cn1)NC(=O)[C@H](C)NC(C)=O

Kd [6]: 14.1 µM
B4: Methyl acetyl-L-alanyl-L-methionyl-L-prolyl-L-phenylalaninate (5 l) (peptide)
peptide: Ac-AMPF-OMe
SMILES: COC(=O)[C@H](Cc1ccccc1)NC(=O)[C@@H]1CCCN1C(=O)[C@H](CCSC)NC(=O)[C@H](C)NC(C)=O

Kd [6]: 62.5 µM
B5: Methyl acetyl-L-alanyl-L-glutaminyl-L-prolyl-L-phenylalaninate (5 m) (peptide)
peptide: Ac-AQPF-OMe
SMILES: COC(=O)[C@H](Cc1ccccc1)NC(=O)[C@@H]1CCCN1C(=O)[C@H](CCC(N)=O)NC(=O)[C@H](C)NC(C)=O

Source: paper PMC9321596 (Chemmedchem, 2022)
